The entries come from a sample that favours hits as a whole.
IDH1 R132H inh = blocks human IDH1 R132H reductase activity; O75874; diaphorase/resazurin fluorescence, 60 min; inhibition, % at 10 µM; hit rate 0.18% among 70,000; in the data active means inhibition above about 34%; inconclusive means no clear call, values can overlap the other calls; inactive means below about 11%
Target sequence (O75874 whole entry R132H): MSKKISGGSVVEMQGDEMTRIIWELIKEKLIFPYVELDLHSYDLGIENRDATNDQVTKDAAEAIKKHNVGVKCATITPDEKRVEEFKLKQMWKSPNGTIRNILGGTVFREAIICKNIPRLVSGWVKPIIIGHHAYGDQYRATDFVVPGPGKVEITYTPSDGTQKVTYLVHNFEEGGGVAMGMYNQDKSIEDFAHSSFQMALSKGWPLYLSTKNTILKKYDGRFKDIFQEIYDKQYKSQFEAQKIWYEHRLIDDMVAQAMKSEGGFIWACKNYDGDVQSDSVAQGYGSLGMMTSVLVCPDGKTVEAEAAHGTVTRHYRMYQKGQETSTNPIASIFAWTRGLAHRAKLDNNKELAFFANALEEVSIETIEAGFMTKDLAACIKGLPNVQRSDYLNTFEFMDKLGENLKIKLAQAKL
GASC1 inh = KDM4C (human) demethylase inhibition | Q9H3R0 | GST-KDM4C 2-372, H3K9me3 peptide, LANCE TR-FRET | inhibition, % at 12.5 µM | hit rate 0.15% among 96,000 | AID 720574;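 active means mean replicate inhibition above about 25%, with at least 55% of replicates also reaching it, limit read from the data, passing the limit was not always enough; inconclusive means only one of those two conditions met; inactive means neither condition met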
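System: N-terminal GST-fused human GASC-1 (KDM4C) fragment, residues 2-372; amount: enzyme final amount 10 nM; incubation: reaction 30 min RT, detection step 1 h RT; medium: HEPES buffer, pH 7.5, plus ascorbate; technique: LANCE TR-FRET, Eu antibody, ULight-streptavidin, EDTA, ex 340 nm, em 618/671 nm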
T cruzi growth-1 = T. cruzi proliferation inhibition; hit rate 5.9% among 77,000; AID 624255; inhibition, % at 8.34 µM; T. cruzi beta-gal in NIH3T3, GalScreen luminescence, 90 h;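 active means mean inhibition above about 93%, with at least 55% of replicates each passing it, limit read from the data, passing the limit was not always enough; inconclusive means only one of those two conditions holds; inactive means neither condition holds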
T cruzi growth-2 = inhibitors of T. cruzi proliferation. shares compounds with T cruzi growth-1. T. cruzi beta-gal in NIH3T3, GalScreen luminescence, 90 h. inhibition, % at 8.35 µM. hit rate 72% among 5,600. AID 651739;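 active means mean replicate inhibition above about 95% and at least 55% of replicates individually reaching it, limit read from the data; inconclusive means only one of the two criteria is met; inactive means neither criterion is met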
T cruzi growth-3 = Trypanosoma cruzi proliferation inhibition; shares compounds with T cruzi growth-1; inhibition, % at 2.09 µM; hit rate 21% among 5,600; T. cruzi beta-gal in NIH3T3, GalScreen luminescence, 90 h;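 active means mean inhibition above about 95%, with at least 55% of replicates also reaching it, limit read from the data; inconclusive means meets just one of the two conditions; inactive means meets neither condition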
3T3 cytotox = NIH/3T3 (mouse) viability loss | hit rate 14% among 5,600 | NIH/3T3 viability, CellTiter-Glo ATP luminescence, 90 h | cytotoxicity (signal decrease), % at 8.35 µM | shares compounds with T cruzi growth-1 | AID 651742;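 active means mean signal decrease across replicates above about 35% based on untreated-well scatter, with enough replicates individually passing, limit read from the data; inconclusive means no rule stated though some were filed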
3T3 cytotox 2 = NIH/3T3 (mouse) viability loss | inhibition, % at 24.9 µM | hit rate 56% among 5,600 | shares compounds with T cruzi growth-1 | NIH/3T3 viability, CellTiter-Glo ATP luminescence, 90 h;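 active means mean loss of cell viability signal at or above a set limit, and enough replicates individually reaching it; inconclusive means meets only the mean limit or only the replicate share; inactive means meets neither condition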
Numbers stand for hits; ! = repeats disagree.

Screening C[C@H](O)C#Cc1ccc([C@@H]2[C@@H](CO)N3CCCCN(S(=O)(=O)Cc4ccccc4)C[C@@H]23)cc1 returned GASC1 inh inactive and T cruzi growth-1 inactive.
For O=C(C[C@H]1C=C[C@@H](NC(=O)CC2CC2)[C@H](CO)O1)NCC(F)(F)F the results were IDH1 R132H inh inactive, GASC1 inh inactive and T cruzi growth-1 inactive.
`CC(C)C#Cc1ccc([C@H]2[C@@H](C#N)N(C(=O)C3CC3)[C@H]2CO)cc1` gave GASC1 inh inactive and T cruzi growth-1 inactive.
Cc1ccc(-c2cnc3c(c2)C(=O)N([C@H](C)CO)C[C@H](C)[C@H](CN(C)S(C)(=O)=O)O3)cc1 was read as IDH1 R132H inh inactive and GASC1 inh inactive.
`Cc1cccc(-c2ccc([C@H]3[C@H](CO)N4C(=O)CN(C(=O)Cc5ccccn5)C[C@@H]34)cc2)c1` gave GASC1 inh inactive.
C[C@H]1CN([C@@H](C)CO)C(=O)c2cccc(NC(=O)Nc3ccc4c(c3)OCO4)c2O[C@H]1CN(C)Cc1ccc(C(F)(F)F)cc1 was read as IDH1 R132H inh inactive, GASC1 inh inactive and T cruzi growth-1 inactive.
`COc1ccccc1CNC(=O)C[C@@H]1C[C@@H]2c3cc(NS(C)(=O)=O)ccc3O[C@@H]2[C@H](CO)O1` gave IDH1 R132H inh inactive, GASC1 inh inactive and T cruzi growth-1 inactive.
`CN1c2ccc(-c3cccc(F)c3)cc2[C@H]2[C@H](CCN2C(=O)Cc2cccnc2)[C@H]1CO` gave GASC1 inh inactive and T cruzi growth-1 inactive.
`CCCC#Cc1ccc([C@@H]2[C@@H](C#N)N(C(=O)C3CC3)[C@@H]2CO)cc1` gave GASC1 inh inactive and T cruzi growth-1 inactive.
O=C(Cc1ccncc1)N1C[C@@H]2N[C@H](C1)C2c1ccc(-c2ccncc2)cc1 (stereo not given in full) was read as GASC1 inh inactive.
Screening CC(C)C#Cc1ccc([C@H]2[C@@H](CO)N(C(=O)C3CCOCC3)[C@H]2C#N)cc1 returned IDH1 R132H inh inactive, GASC1 inh inactive, T cruzi growth-1 98, T cruzi growth-2 106, T cruzi growth-3 inactive, 3T3 cytotox inactive and 3T3 cytotox 2 inactive.
Cc1noc(C)c1NC(=O)Nc1ccc2c(c1)C(=O)N(C)[C@@H]1CC[C@@H](CC(=O)N[C@H]3CCN(Cc4ccccc4)C3)O[C@H]1CO2 was read as GASC1 inh inactive, T cruzi growth-1 102, T cruzi growth-2 inactive, T cruzi growth-3 inactive, 3T3 cytotox inactive and 3T3 cytotox 2 inactive.
For O=C(Nc1ccc(Cl)cc1)NC(Cc1ccccc1)C(=O)O (stereo not given) the results were IDH1 R132H inh inactive.
`Cc1ccc(-c2ccc([C@H]3[C@H](CO)N4CCCCN(C(=O)c5ccc(F)cc5)C[C@@H]34)cc2)cc1` gave GASC1 inh inactive, T cruzi growth-1 103, T cruzi growth-2 inconclusive, T cruzi growth-3 inactive, 3T3 cytotox inactive and 3T3 cytotox 2 106.
For Cc1ccc(S(=O)(=O)N(C)C[C@@H]2Oc3ncc(-c4ccccc4)cc3C(=O)N([C@H](C)CO)C[C@@H]2C)cc1 the results were IDH1 R132H inh inactive, GASC1 inh inactive and T cruzi growth-1 inactive.
`Cc1cc(OCC(=O)Nc2ccccc2N2CCN(C)CC2)cc(C)c1Cl` gave IDH1 R132H inh inactive.
C[C@@H]1CCCCO[C@@H](CN(C)C(=O)Nc2ccc3c(c2)OCO3)[C@H](C)CN([C@@H](C)CO)C(=O)c2cc(NC(=O)c3ccccc3)ccc2O1 was read as IDH1 R132H inh inactive, GASC1 inh inactive and T cruzi growth-1 inactive.
Screening Cc1ccccc1S(=O)(=O)N(C)C[C@@H]1OCc2cnnn2CCCC(=O)N([C@@H](C)CO)C[C@@H]1C returned GASC1 inh inactive, T cruzi growth-1 inconclusive, T cruzi growth-2 inactive, T cruzi growth-3 inactive, 3T3 cytotox inactive and 3T3 cytotox 2 inactive.
For O=C(CC1CC1)Nc1ccc2c(c1)[C@H]1C[C@@H](CC(=O)N3CCCCC3)O[C@H](CO)[C@H]1O2 the results were IDH1 R132H inh inactive, GASC1 inh inactive, T cruzi growth-1 104, T cruzi growth-2 inconclusive, T cruzi growth-3 inactive, 3T3 cytotox inactive and 3T3 cytotox 2 inactive.
For C[C@H](CO)N1C[C@H](C)[C@H](CN(C)S(=O)(=O)c2ccc(F)cc2)OCCCC[C@H](C)Oc2ccc(NC(=O)Nc3ccc4c(c3)OCO4)cc2C1=O the results were IDH1 R132H inh inactive, GASC1 inh inactive, T cruzi growth-1 106, T cruzi growth-2 109, T cruzi growth-3 inactive, 3T3 cytotox inactive and 3T3 cytotox 2 inactive.
C[C@@H]1CCCCO[C@@H](CN(C)C(=O)Nc2ccc(C(F)(F)F)cc2)[C@@H](C)CN([C@H](C)CO)C(=O)c2cc(NS(C)(=O)=O)ccc2O1 was read as IDH1 R132H inh inactive, GASC1 inh inactive and T cruzi growth-1 inactive.
`O=C(N/N=C/c1cc2ccccc2n1S(=O)(=O)c1ccccc1)c1ccccc1O` gave IDH1 R132H inh inactive.
Screening C[C@H](CO)N1C[C@H](C)[C@@H](CN(C)C(=O)Nc2ccc(C(F)(F)F)cc2)OCCCC[C@H](C)Oc2ccc(NS(=O)(=O)c3ccccc3)cc2C1=O returned GASC1 inh inactive, T cruzi growth-1 inconclusive, T cruzi growth-2 114, T cruzi growth-3 inactive, 3T3 cytotox inactive and 3T3 cytotox 2 inactive.
COc1ccc2c3c([nH]c2c1)[C@H](CO)N(C(=O)Nc1ccc(F)cc1)CC31CCN(S(=O)(=O)c2cn(C)cn2)CC1 was read as GASC1 inh inactive.
C[C@@H]1CN([C@@H](C)CO)C(=O)c2cc(NS(=O)(=O)c3ccc(Cl)cc3)ccc2O[C@H]1CN(C)Cc1ccc(Oc2ccccc2)cc1 was read as GASC1 inh inactive and T cruzi growth-1 inactive.
`CN(C)C(=O)c1ccc(-c2ccc3c(c2)[C@@H]2[C@@H](CCN2C(=O)c2ccccc2F)[C@H](CO)N3)cc1` gave GASC1 inh inactive and T cruzi growth-1 inactive.
CCCC(=O)N1CC2(CN(C(=O)C3CCC3)C2)c2c(n(C)c3cc(OC)ccc23)[C@H]1CO was read as GASC1 inh inactive.
COc1ccc(S(=O)(=O)N(C)C[C@H]2OCCCC[C@@H](C)Oc3ccc(NS(=O)(=O)c4ccccc4)cc3C(=O)N([C@H](C)CO)C[C@H]2C)cc1 was read as GASC1 inh inactive, T cruzi growth-1 115.3, T cruzi growth-2 107.8, T cruzi growth-3 inactive, 3T3 cytotox inactive and 3T3 cytotox 2 inactive.
`C[C@H](CO)N1C[C@H](C)[C@H](CN(C)Cc2ccc(C(=O)O)cc2)OCCCC[C@H](C)Oc2ccc(NC(=O)C3CCCCC3)cc2C1=O` gave IDH1 R132H inh inactive, GASC1 inh inactive and T cruzi growth-1 inactive.

Screening data as filed in PubChem BioAssay.
